Measurements pooled from the literature.
Each line is one published result; the experiments were not run side by side.
Cell line: HepG2
Effect on: cell growth or viability

SMILES	assay	setting	IC50
CC1=C(O)C(=O)C=C2C1=CC=C1[C@@]2(C)CC[C@@]2(C)[C@@H]3C[C@](C)(C(=O)OCCCN4C(=O)C5C=CC=CC5C4=O)CC[C@]3(C)CC[C@]12C (stereo partly drawn)	MTT	48 h	1.27 µM
COc1cc2ncnc(Nc3ccc(F)c(Cl)c3)c2cc1NC(=O)N/N=C/c1cccn1CCN1CCCC1	MTT	72 h	0.16 µM
Oc1ncnc2cc(Nc3nc(-c4ccc(Cl)cc4)cs3)ccc12	MTT		9.36 µM
Cc1cc(=O)oc2ccc(-c3cc(-c4ccc(Br)cc4)nc(N)n3)c(O)c12	MTT	72 h	> 128 µg/mL
C=CCn1c(-c2ccc(Cl)c(Cl)c2)nc2ccccc21	MTT		66.1 µM
COc1cc2ncnc(Nc3ccc(F)c(Cl)c3)c2cc1NC(=O)N/N=C/CN1CCCCC1	MTT	72 h	2.06 µM
O=Cc1ccc(CO)o1	WST-1	48 h	77.7 µM
COc1cccc2c1C(=O)c1c(O)c3c(c(O)c1C2=O)C[C@@](O)(C(=O)CO)C[C@@H]3O[C@H]1C[C@H](N)[C@H](O)[C@H](C)O1	SRB		0.37 µM
C[C@H]1[C@@H](O)O[C@@H]2O[C@@]3(C)CC[C@H]4[C@H](C)CC[C@@H]1[C@@]24OO3	CCK-8	48 h	> 50 µM
Cc1ccc2c(Br)cc(Br)c(O)c2n1	MTT	48 h	> 150 µM
COc1ccc(-c2csc(Nc3ccc4c(O)ncnc4c3)n2)cc1	MTT		17.3 µM
Cc1ccc2nc(-c3cc(Br)ccc3O)[nH]c2c1	MTT	48 h	8.93 µM
COC(=O)CN=c1scc(-c2ccccc2)n1-c1ccccc1OC	MTT	72 h	22.7 µM
COC1=C2C[C@@H](C)C[C@H](OC)[C@H](O)[C@@H](C)/C=C(\C)[C@H](OC(N)=O)[C@@H](OC)/C=C\C=C(/C)C(=O)NC(=CC1=O)C2=O	MTT		0.041 µM
CCN(CC)CCCn1cccc1/C=N/NC(=O)Nc1cc2c(Nc3ccc(F)c(Cl)c3)ncnc2cc1OC	MTT	72 h	0.22 µM
Cc1cc(C)cc(NC(=O)NNC(=O)c2ccc(Nc3nccc(-c4ccccn4)n3)cc2)c1	MTT	24 h	20.3 µM
Cc1ccc2nc(-c3ccc([N+](=O)[O-])cc3)n(Cc3ccccc3)c2c1	MTT		6.74 µM
CN(C)CCn1cccc1/C=N/NC(=O)Nc1cc2c(Nc3ccc(F)c(Cl)c3)ncnc2cc1O[C@H]1CCOC1	MTT	72 h	0.04 µM
Oc1cccc(-c2nc3ccccc3[nH]2)c1	MTT	48 h	83 µM
CCCCc1ccc2[nH]c(NC(=O)OC)nc2c1	CCK-8	72 h	0.044 µM
Cc1cc(C)n(-c2nc(Nc3ccc(Br)cc3)nc(N3CCOCC3)n2)n1	MTT	72 h	3.01 µM
CC1=C(O)C(=O)C=C2C1=CC=C1[C@@]2(C)CC[C@@]2(C)[C@@H]3C[C@](C)(C(=O)OCCO)CC[C@]3(C)CC[C@]12C	MTT	48 h	0.62 µM
CNC(=O)c1cc(Oc2ccc(NC(=O)Nc3ccc(Cl)c(C(F)(F)F)c3)cc2)ccn1	MTT	24 h	16.9 µM
c1ccc(-c2ccccn2)nc1	MTT	48 h	> 50 µM

SMILES	assay	setting	IC50
CCN(CC)CCn1cccc1/C=N/NC(=O)Nc1cc2c(Nc3ccc(F)c(Cl)c3)ncnc2cc1OC	MTT	72 h	1.62 µM
Nc1ccc(-c2csc(Nc3ccc4c(O)ncnc4c3)n2)cc1	MTT		15 µM
O=c1[nH]cc(F)c(=O)[nH]1	WST-1	48 h	21.4 µM
Nc1nc(-c2ccc(NC(=O)c3ccc(Cl)c(Cl)c3)cc2F)c[nH]1	XTT	24 h	16.9 µM
O=C(NNC(=O)c1ccc(Nc2nccc(-c3ccccn3)n2)cc1)NC1CCCC1	MTT		> 40 µM
COc1cc2ncnc(Nc3ccc(F)c(Cl)c3)c2cc1NC(=O)N/N=C/c1cccn1CCCN1CCCCC1	MTT	72 h	0.31 µM
Cc1ccc2nc(-c3ccncc3)[nH]c2c1	MTT	48 h	52.6 µM
CC(C)(C)NC(=O)NNC(=O)c1ccc(Nc2nccc(-c3ccccn3)n2)cc1	MTT		> 40 µM
Nc1ncnc2c1ncn2[C@@H]1O[C@H](CO)[C@@H](O)[C@H]1O	WST-1	48 h	55.1 µM
Oc1ncnc2cc(Nc3nc(-c4ccc(F)cc4)cs3)ccc12	MTT		7.92 µM
CC1=C(O)C(=O)C=C2C1=CC=C1[C@@]2(C)CC[C@@]2(C)[C@@H]3C[C@](C)(C(=O)OCCCCCO)CC[C@]3(C)CC[C@]12C	MTT	48 h	10.1 µM
COc1cccc2c1C(=O)c1c(O)c3c(c(O)c1C2=O)C[C@@](O)(C(=O)CO)C[C@@H]3O[C@H]1C[C@H](N)[C@H](O)[C@H](C)O1	MTT	48 h	0.12 µg/mL
O=[N+]([O-])c1cccc(-c2nc3ccccc3[nH]2)c1	MTT	48 h	39 µM
Oc1c(Br)cc(Br)c2cccnc12	MTT	48 h	> 100 µM
Cc1ccc(-c2ccc(O)cc2)c(C(=C2C=CC(=O)C=C2)c2ccc(O)cc2)c1C#Cc1ccc(O)cc1	MTT	48 h	16.4 µM
CC(=O)O[C@H]1C(=O)[C@@]2(C)[C@H]([C@H](OC(=O)c3ccccc3)[C@]3(O)C[C@H](OC(=O)[C@H](O)[C@@H](NC(=O)c4ccccc4)c4ccccc4)C(C)=C1C3(C)C)[C@]1(OC(C)=O)CO[C@@H]1C[C@@H]2O	MTT	48 h	4.75 µM
CCN(CC)CCn1cccc1/C=N/NC(=O)Nc1cc2c(Nc3ccc(F)c(Cl)c3)ncnc2cc1O[C@H]1CCOC1	MTT	72 h	0.54 µM
Cc1cc(=O)oc2ccc(-c3cc(-c4ccccc4)nc(N)n3)c(O)c12	MTT	72 h	> 128 µg/mL
Fc1cccc(Cl)c1-c1nc2ccccc2[nH]1	MTT	48 h	> 100 µM
COc1cc2c(Nc3ccc(NC(=O)c4ccccc4)cc3)ncnc2cc1OCCCN1CCOCC1	MTS	72 h	0.6 µM
COC(=O)CN=c1scc(-c2ccccc2)n1-c1ccccc1[N+](=O)[O-]	MTT		15.4 µM
COc1cc2ncnc(Nc3ccc(F)c(Cl)c3)c2cc1NC(=O)N/N=C/c1cccn1CCCN1CCN(C)CC1	MTT	72 h	0.08 µM
CC1=C(O)C(=O)C=C2C1=CC=C1[C@@]2(C)CC[C@@]2(C)[C@@H]3C[C@](C)(C(=O)OCCCO)CC[C@]3(C)CC[C@]12C	MTT	48 h	0.75 µM
COc1cccc2c1C(=O)c1c(O)c3c(c(O)c1C2=O)C[C@@](O)(C(=O)CO)C[C@@H]3O[C@H]1C[C@H](N)[C@H](O)[C@H](C)O1	neutral red	48 h	0.23 µg/mL
